From ChEMBL document CHEMBL1154675, “Identification of death-associated protein kinases inhibitors using structure-based virtual screening” (J Med Chem, 2009)
pIC50: −log10 of the molar value. Active and inactive are the calls of the source. The calls are words filed in the database; no cut-off is given here.

Columns and labels:
[1] = target: T1, Death-associated protein kinase 3 (Homo sapiens, UniProt O43293); assay: Inhibition of DAPK3 at 10 uM
Procedure, shortened: (§1)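 Single-concentration screen of recombinant DAPK3 in the standard Z'-LYTE Ser/Thr 13 peptide reaction: peptide substrate and ATP in 50 mM HEPES pH 7.4, 10 mM MgCl2, 0.01% Brij-35, 0.5% DMSO. Percent inhibition of enzyme activity was read at the stated final compound concentration.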
Target sequence in this assay (O43293 whole entry, looked up): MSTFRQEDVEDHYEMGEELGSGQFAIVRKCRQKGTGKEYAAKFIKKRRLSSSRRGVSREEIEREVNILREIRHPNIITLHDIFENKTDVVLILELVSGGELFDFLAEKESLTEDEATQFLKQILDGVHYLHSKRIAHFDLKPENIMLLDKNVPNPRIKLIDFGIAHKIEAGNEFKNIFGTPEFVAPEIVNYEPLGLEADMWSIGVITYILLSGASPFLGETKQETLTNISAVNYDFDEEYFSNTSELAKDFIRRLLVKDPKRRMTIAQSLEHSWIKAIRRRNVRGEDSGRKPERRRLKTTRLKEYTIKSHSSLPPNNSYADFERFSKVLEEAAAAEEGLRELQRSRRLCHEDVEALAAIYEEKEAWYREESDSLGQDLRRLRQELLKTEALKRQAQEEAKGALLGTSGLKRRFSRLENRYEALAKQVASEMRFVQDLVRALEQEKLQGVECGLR

[2] = target: T1, Death-associated protein kinase 3; assay: Inhibition of DAPK3 at 1 uM; procedure, shortened: as §1
Target sequence in this assay (O43293 whole entry, looked up): as above

[3] = target: Tyrosine-protein kinase ABL1 (Homo sapiens) (UniProt P00519); assay: Inhibition of ABL at 10 uM
[4] = target: Mitogen-activated protein kinase 3 (Homo sapiens) (UniProt P27361); assay: Inhibition of Erk1 at 10 uM
[5] = target: Serine/threonine-protein kinase MARK1 (Homo sapiens) (UniProt Q9P0L2); assay: Inhibition of MARK1 at 10 uM
[6] = target: Protein kinase C zeta type (Homo sapiens) (UniProt Q05513); assay: Inhibition of PKCzeta at 10 uM
[7] = target: RAC-alpha serine/threonine-protein kinase (Homo sapiens) (UniProt P31749); assay: Inhibition of AKT1 at 10 uM
[8] = target: Receptor-type tyrosine-protein kinase FLT3 (Homo sapiens) (UniProt P36888); assay: Inhibition of FLT3 at 10 uM
[9] = target: MAP kinase-activated protein kinase 2 (Homo sapiens) (UniProt P49137); assay: Inhibition of MAPKAPK2 at 10 uM
Procedure, shortened: (§2)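 Selectivity panel run with ProfilerPro kinase kits following the kit protocol. Activity against each kinase was reported as an IC50 range: below 1 μM, between 1 and 10 μM, or above 10 μM.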

[10] = target: Serine/threonine-protein kinase D2 (Homo sapiens) (UniProt Q9BZL6); assay: Inhibition of PKD2 at 10 uM
[11] = target: RAC-beta serine/threonine-protein kinase (Homo sapiens) (UniProt P31751); assay: Inhibition of AKT2 at 10 uM
[12] = target: Tyrosine-protein kinase Fyn (Homo sapiens) (UniProt P06241); assay: Inhibition of FYN at 10 uM; procedure, shortened: as §2
[13] = target: Hepatocyte growth factor receptor (Homo sapiens) (UniProt P08581); assay: Inhibition of MET at 10 uM; procedure, shortened: as §2
[14] = Inhibition of PKGalpha at 10 uM
[15] = Inhibition of AMPK at 10 uM
[16] = target: Glycogen synthase kinase-3 beta (Homo sapiens) (UniProt P49841); assay: Inhibition of GSK3-beta at 10 uM
[17] = target: Ribosomal protein S6 kinase alpha-5 (Homo sapiens) (UniProt O75582); assay: Inhibition of MSK1 at 10 uM; procedure, shortened: as §2
[18] = target: MAP kinase-activated protein kinase 5 (Homo sapiens) (UniProt Q8IW41); assay: Inhibition of PRAK at 10 uM; procedure, shortened: as §2
[19] = target: Aurora kinase A (Homo sapiens) (UniProt O14965); assay: Inhibition of AurA at 10 uM
[20] = target: Mitogen-activated protein kinase kinase kinase kinase 4 (Homo sapiens) (UniProt O95819); assay: Inhibition of HGK at 10 uM
[21] = target: Serine/threonine-protein kinase 3 (Homo sapiens) (UniProt Q13188); assay: Inhibition of MST2 at 10 uM; procedure, shortened: as §2
[22] = target: Rho-associated protein kinase 2 (Homo sapiens) (UniProt O75116); assay: Inhibition of ROCK2 at 10 uM
[23] = target: Tyrosine-protein kinase BTK (Homo sapiens) (UniProt Q06187); assay: Inhibition of BTK at 10 uM; procedure, shortened: as §2
[24] = target: Insulin-like growth factor 1 receptor (Homo sapiens) (UniProt P08069); assay: Inhibition of IGF1R at 10 uM
[25] = target: Mitogen-activated protein kinase 14 (Homo sapiens) (UniProt Q16539); assay: Inhibition of p38alpha at 10 uM
[26] = target: Ribosomal protein S6 kinase alpha-1 (Homo sapiens) (UniProt Q15418); assay: Inhibition of RSK1 at 10 uM; procedure, shortened: as §2
[27] = Inhibition of CAMK2 at 10 uM
[28] = target: Insulin receptor (Homo sapiens) (UniProt P06213); assay: Inhibition of INSR at 10 uM
[29] = target: Serine/threonine-protein kinase PAK 2 (Homo sapiens) (UniProt Q13177); assay: Inhibition of PAK2 at 10 uM
[30] = target: Proto-oncogene tyrosine-protein kinase Src (Homo sapiens) (UniProt P12931); assay: Inhibition of SRC at 10 uM
[31] = target: Calcium/calmodulin-dependent protein kinase type IV (Homo sapiens) (UniProt Q16566); assay: Inhibition of CAMK4 at 10 uM; procedure, shortened: as §2
[32] = target: Interleukin-1 receptor-associated kinase 4 (Homo sapiens) (UniProt Q9NWZ3); assay: Inhibition of IRAK4 at 10 uM; procedure, shortened: as §2
[33] = target: Serine/threonine-protein kinase pim-2 (Homo sapiens) (UniProt Q9P1W9); assay: Inhibition of PIM2 at 10 uM
[34] = target: Cyclin-dependent kinase 2 (Homo sapiens) (UniProt P24941); assay: Inhibition of CDK2 at 10 uM; procedure, shortened: as §2
[35] = target: Tyrosine-protein kinase Lck (Homo sapiens) (UniProt P06239); assay: Inhibition of LCK at 10 uM; procedure, shortened: as §2
[36] = Inhibition of PKA at 10 uM
[37] = target: MAP/microtubule affinity-regulating kinase 3 (Homo sapiens) (UniProt P27448); assay: Inhibition of c-TAK1 at 10 uM; procedure, shortened: as §2
[38] = target: Serine/threonine-protein kinase Chk1 (Homo sapiens) (UniProt O14757); assay: Inhibition of CHK1 at 10 uM; procedure, shortened: as §2
[39] = target: Tyrosine-protein kinase Lyn (Homo sapiens) (UniProt P07948); assay: Inhibition of LYN at 10 uM; procedure, shortened: as §2
[40] = target: Protein kinase C beta type (Homo sapiens) (UniProt P05771); assay: Inhibition of PKCbeta2 at 10 uM
[41] = target: RAF proto-oncogene serine/threonine-protein kinase (Homo sapiens) (UniProt P04049); assay: Inhibition of c-Raf at 10 uM
[42] = target: Serine/threonine-protein kinase Chk2 (Homo sapiens) (UniProt O96017); assay: Inhibition of CHK2 at 10 uM; procedure, shortened: as §2
[43] = target: Casein kinase I isoform delta (Homo sapiens, UniProt P48730); assay: Inhibition of CK1delta; procedure, shortened: as §2
[44] = target: Fibroblast growth factor receptor 1 (Homo sapiens, UniProt P11362); assay: Inhibition of FGFR1; procedure, shortened: as §2
[45] = Inhibition of p70S6K
Procedure, shortened: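 Selectivity panel of kinases run with a commercial profiling kit according to the kit protocol. Inhibition is reported only as IC50 bands: below 1 μM, 1–10 μM, or above 10 μM.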

[46] = target: Death-associated protein kinase 1 (Homo sapiens, UniProt P53355); assay: Inhibition of DAPK1
Procedure, shortened: (§3)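 IC50 runs used the Z'-LYTE Ser/Thr 13 peptide format. Human recombinant DAPK1 was at 2.6 μg/mL final; DAPK3 was recombinant. Each kinase was incubated with 10 μM ATP and a range of inhibitor concentrations in 50 mM HEPES pH 7.4, 10 mM MgCl2, 0.01% Brij-35, 0.5% DMSO, with peptide substrate.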

[47] = target: Dual specificity tyrosine-phosphorylation-regulated kinase 1A (Homo sapiens, UniProt Q13627); assay: Inhibition of […]; procedure, shortened: as §2
[48] = target: Vascular endothelial growth factor receptor 2 (Homo sapiens, UniProt P35968); assay: Inhibition of KDR; procedure, shortened: as §2
[49] = target: T1, Death-associated protein kinase 3; assay: Inhibition of DAPK3; procedure, shortened: as §3
Target sequence in this assay (O43293 whole entry): as the sequence (O43293 whole entry, looked up) above

[50] = target: Mitogen-activated protein kinase 1 (Homo sapiens, UniProt P28482); assay: Inhibition of Erk2; procedure, shortened: as §2
[51] = target: Serine/threonine-protein kinase Sgk1 (Homo sapiens, UniProt O00141); assay: Inhibition of SGK1; procedure, shortened: as §2
[52] = target: Tyrosine-protein kinase SYK (Homo sapiens) (UniProt P43405); assay: Inhibition of SYK at 10 uM

Chain of Receptor-type tyrosine-protein kinase FLT3 (Homo sapiens) (P36888 whole entry): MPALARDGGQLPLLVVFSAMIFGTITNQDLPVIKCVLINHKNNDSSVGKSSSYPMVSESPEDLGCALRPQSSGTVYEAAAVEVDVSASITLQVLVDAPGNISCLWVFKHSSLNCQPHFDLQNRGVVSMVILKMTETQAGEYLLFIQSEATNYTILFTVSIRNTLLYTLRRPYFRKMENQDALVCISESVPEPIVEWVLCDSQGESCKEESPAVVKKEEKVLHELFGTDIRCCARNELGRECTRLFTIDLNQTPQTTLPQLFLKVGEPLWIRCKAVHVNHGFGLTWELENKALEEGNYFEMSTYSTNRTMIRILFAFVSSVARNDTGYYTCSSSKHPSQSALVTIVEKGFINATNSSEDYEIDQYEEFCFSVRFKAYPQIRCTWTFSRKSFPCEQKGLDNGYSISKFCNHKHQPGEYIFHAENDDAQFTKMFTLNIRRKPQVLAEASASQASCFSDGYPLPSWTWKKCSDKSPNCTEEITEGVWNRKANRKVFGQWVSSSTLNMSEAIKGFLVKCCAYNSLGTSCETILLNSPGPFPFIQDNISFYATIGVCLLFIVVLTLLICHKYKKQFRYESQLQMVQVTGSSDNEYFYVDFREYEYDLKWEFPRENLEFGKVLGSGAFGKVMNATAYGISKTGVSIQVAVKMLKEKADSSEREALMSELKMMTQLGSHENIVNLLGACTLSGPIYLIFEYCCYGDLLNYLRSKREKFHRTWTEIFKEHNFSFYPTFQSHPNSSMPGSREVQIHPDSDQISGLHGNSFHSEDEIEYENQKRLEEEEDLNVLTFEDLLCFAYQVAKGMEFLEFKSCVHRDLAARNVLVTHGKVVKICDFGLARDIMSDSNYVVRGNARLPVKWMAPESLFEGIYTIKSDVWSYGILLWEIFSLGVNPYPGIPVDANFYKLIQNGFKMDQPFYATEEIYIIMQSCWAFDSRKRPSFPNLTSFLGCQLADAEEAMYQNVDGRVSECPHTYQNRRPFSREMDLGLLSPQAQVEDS
Chain of Insulin receptor (Homo sapiens) (P06213 28-758 limits assumed): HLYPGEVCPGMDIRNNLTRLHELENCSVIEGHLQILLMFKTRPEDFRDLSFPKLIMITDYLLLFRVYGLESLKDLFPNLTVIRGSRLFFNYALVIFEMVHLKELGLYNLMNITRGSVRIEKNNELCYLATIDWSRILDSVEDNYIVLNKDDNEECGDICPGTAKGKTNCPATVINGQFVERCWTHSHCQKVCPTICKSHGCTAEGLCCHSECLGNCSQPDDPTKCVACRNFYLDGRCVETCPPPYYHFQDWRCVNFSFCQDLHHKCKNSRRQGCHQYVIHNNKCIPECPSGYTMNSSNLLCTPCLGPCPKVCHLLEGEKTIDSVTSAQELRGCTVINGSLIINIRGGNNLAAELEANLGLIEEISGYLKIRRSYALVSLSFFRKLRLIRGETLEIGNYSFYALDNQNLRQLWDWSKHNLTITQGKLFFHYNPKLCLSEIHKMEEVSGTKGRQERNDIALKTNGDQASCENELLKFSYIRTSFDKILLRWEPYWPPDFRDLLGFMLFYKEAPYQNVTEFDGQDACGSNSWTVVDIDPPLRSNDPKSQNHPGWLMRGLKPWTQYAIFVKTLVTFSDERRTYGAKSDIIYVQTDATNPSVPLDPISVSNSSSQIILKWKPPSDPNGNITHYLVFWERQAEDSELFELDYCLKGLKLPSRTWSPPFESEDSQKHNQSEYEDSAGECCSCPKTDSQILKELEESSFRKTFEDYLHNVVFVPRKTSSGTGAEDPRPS
Chain of Insulin receptor (Homo sapiens) (P06213 763-1382 limits assumed): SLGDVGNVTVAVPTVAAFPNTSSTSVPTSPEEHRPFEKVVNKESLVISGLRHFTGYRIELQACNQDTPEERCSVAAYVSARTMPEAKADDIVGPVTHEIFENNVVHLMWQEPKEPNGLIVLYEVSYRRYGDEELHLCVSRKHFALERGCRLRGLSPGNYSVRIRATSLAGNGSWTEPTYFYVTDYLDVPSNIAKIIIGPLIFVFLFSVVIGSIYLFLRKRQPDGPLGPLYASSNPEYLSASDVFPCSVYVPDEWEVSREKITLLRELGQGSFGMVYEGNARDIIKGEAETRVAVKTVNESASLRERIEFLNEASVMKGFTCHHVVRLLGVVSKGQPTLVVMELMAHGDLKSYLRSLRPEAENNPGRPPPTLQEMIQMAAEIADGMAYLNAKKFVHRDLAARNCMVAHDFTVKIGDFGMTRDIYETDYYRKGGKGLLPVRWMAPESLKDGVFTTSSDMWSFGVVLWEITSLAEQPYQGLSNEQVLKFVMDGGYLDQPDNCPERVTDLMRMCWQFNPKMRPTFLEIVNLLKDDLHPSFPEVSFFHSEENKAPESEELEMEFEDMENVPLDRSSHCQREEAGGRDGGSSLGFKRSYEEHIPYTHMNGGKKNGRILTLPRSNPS
Chain of Insulin-like growth factor 1 receptor (Homo sapiens) (P08069 31-736 limits assumed): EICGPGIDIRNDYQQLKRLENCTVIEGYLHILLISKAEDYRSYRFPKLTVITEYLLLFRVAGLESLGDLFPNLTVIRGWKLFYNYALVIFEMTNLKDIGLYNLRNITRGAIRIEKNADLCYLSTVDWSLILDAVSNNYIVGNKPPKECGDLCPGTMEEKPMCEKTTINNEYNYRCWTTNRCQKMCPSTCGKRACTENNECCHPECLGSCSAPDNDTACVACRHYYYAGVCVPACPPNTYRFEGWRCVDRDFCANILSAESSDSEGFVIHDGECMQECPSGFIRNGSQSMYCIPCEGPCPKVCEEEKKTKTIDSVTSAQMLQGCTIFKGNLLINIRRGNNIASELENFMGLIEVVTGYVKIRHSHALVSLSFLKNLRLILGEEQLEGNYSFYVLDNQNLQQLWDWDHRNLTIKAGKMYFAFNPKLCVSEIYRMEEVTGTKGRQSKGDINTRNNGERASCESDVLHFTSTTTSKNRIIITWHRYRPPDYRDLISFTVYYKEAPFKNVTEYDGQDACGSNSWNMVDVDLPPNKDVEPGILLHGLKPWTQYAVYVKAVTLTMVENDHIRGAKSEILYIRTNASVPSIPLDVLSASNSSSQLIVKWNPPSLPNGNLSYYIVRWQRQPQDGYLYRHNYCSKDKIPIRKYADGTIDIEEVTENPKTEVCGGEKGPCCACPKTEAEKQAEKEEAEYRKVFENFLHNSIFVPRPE
Chain of Insulin-like growth factor 1 receptor (Homo sapiens) (P08069 741-1367 limits assumed): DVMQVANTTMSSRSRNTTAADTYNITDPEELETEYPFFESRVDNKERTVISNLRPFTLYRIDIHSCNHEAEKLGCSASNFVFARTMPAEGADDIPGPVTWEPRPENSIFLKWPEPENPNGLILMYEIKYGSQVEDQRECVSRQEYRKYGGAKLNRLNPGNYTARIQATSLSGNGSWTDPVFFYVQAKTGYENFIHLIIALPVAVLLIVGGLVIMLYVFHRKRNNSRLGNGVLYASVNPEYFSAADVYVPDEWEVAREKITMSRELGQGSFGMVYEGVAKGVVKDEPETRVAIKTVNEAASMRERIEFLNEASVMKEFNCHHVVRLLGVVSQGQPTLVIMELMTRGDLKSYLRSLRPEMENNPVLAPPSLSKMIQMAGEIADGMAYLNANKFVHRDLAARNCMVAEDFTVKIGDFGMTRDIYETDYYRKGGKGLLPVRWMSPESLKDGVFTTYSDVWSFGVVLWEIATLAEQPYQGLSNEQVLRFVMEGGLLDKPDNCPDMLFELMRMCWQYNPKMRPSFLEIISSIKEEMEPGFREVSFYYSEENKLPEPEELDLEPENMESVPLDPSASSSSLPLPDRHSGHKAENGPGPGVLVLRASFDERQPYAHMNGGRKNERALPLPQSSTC
Chain of RAF proto-oncogene serine/threonine-protein kinase (Homo sapiens) (P04049 whole entry): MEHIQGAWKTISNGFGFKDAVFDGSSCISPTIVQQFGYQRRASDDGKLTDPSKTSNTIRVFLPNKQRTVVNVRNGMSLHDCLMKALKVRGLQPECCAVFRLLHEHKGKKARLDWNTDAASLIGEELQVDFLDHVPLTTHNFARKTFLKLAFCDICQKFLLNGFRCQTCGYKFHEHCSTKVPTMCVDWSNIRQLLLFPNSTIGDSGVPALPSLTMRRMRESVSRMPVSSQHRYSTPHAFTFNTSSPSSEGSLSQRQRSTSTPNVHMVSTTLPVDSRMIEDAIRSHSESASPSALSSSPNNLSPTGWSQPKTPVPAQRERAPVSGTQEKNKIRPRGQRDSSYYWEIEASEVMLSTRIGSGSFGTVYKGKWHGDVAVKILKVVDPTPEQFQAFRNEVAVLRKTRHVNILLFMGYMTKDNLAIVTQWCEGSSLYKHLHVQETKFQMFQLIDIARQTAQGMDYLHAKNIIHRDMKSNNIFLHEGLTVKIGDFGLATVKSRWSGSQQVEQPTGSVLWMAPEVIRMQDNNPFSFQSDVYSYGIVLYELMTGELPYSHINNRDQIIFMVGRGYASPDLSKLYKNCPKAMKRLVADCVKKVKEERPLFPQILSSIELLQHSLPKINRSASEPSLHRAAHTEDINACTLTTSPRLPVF

## Cc1cccc2c(C(=O)O)cc(-c3ccncc3)nc12
[1]
  inhibition: 72%
[2]
  inhibition: 2%

## Cc1c(O)ccc2c(CN3CCN(C)CC3)cc(=O)oc12
[1]
  inhibition: 54%
[2]
  inhibition: 12%

## Cc1ccccc1C1=N/C(=C\c2cccnc2)C(=O)O1
[1]
  inhibition: 58%
[2]
  inhibition: 3%

## O=C1OC(c2cccc(Cl)c2[N+](=O)[O-])=N/C1=C\c1cccnc1
[1]
  inhibition: 58%
[2]
  inhibition: 3%

## O=C1OC(C23CC4CC(CC(C4)C2)C3)=N/C1=C\c1cccnc1
[1]
  inhibition: 58%
[2]
  inhibition: 3%

## O=C1OC(/C=C/c2ccccc2)=NC/1=C\c1cccnc1
[1]
  inhibition: 58%
[2]
  inhibition: 3%
[3]
  inhibition: inactive
[4]
  inhibition: inactive
[5]
  inhibition: inactive
[6]
  inhibition: inactive
[7]
  inhibition: inactive
[8]
  inhibition: inactive
[9]
  inhibition: inactive
[10]
  inhibition: inactive
[11]
  inhibition: inactive
[12]
  inhibition: inactive
[13]
  inhibition: inactive
[14]
  inhibition: inactive
[15]
  inhibition: inactive
[16]
  inhibition: inactive
[17]
  inhibition: inactive
[18]
  inhibition: inactive
[19]
  inhibition: inactive
[20]
  inhibition: inactive
[21]
  inhibition: inactive
[22]
  inhibition: inactive
[23]
  inhibition: inactive
[24]
  inhibition: inactive
[25]
  inhibition: inactive
[26]
  inhibition: inactive
[27]
  inhibition: inactive
[28]
  inhibition: inactive
[29]
  inhibition: inactive
[30]
  inhibition: inactive
[31]
  inhibition: inactive
[32]
  inhibition: inactive
[33]
  inhibition: inactive
[34]
  inhibition: inactive
[35]
  inhibition: inactive
[36]
  inhibition: inactive
[37]
  inhibition: inactive
[38]
  inhibition: inactive
[39]
  inhibition: inactive
[40]
  inhibition: inactive
[41]
  inhibition: inactive
[42]
  inhibition: inactive
[43]
  pIC50: < 5.00
[44]
  pIC50: < 5.00
[45]
  pIC50: > 5.00
[46]
  pIC50: > 6.00
[47]
  pIC50: < 5.00
[48]
  pIC50: < 5.00
[49]
  pIC50: > 6.00
[50]
  pIC50: < 5.00
[51]
  pIC50: < 5.00
[52]
  inhibition: inactive

## O=C1OC(c2ccccc2)=N/C1=C\c1cccnc1
[1]
  inhibition: 84%
[2]
  inhibition: 71%

## Cc1ccc2nc(-c3ccncc3)cc(C(=O)O)c2c1
[1]
  inhibition: 58%
[2]
  inhibition: 3%
